According to PubChem BioAssay AID504383 (The Scripps Research Institute Molecular Screening Center, 2011):
Hit rate of the full screen: of about 2,500 compounds, about 1,200 (48%) were called active. The set was probably picked from earlier hits. Some of the results follow. Values without a mark were called inactive.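 The calls were made as follows: active = mean activation above the low control average plus 3 SD, as set in the primary screen (cut at about 12% in these data); inactive = the rest.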

Each compound was assayed against Troponin I, cardiac muscle (Homo sapiens) + Troponin T, cardiac muscle (Homo sapiens) + Troponin C, slow skeletal and cardiac muscles (Homo sapiens) (UniProt P19429+P45379+P63316) (assay: cardiac RTF calcium sensitivity activators, confirmation, biochemical, IANBD-TnC fluorescence, triplicate (AID 504383;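 also: 0% = DMSO at 0.472 mM calcium and 100% = DMSO at 2.9 mM calcium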)). Details: IANBD-labeled cardiac RTF, Ca2+ sensitivity fluorescence; at 7.2 µM; active compounds read high; scaled from EC20 to saturating calcium; tested at EC20 calcium, 0.472 mM.
In short: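 System: Labelled thin filament complex | Technique: Filament fluorescence intensity | Benchmarks: Low control EC20 calcium, high control EC100 calcium | Timing: 15 min at 25 °C | Compound dosing: One dose, 7.2 µM nominal | Probe or stimulus: Ca2+ 0.472 mM, EC20 level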
In the case of COC(=O)c1cc(-c2cccc(OC)c2)n[nH]1, the activation is reported as 16.6% (active). For O=C1c2ccccc2-c2c1cccc2C(=O)N1CCCCCC1, the activation was 9.57%. CN1CCN(S(=O)(=O)c2cccc(C(=O)Oc3cccc(Br)c3)c2)CC1 showed an activation of 11.4%. For O=C(CC1SC(N2CCCCC2)=NC1=O)Nc1ccc(C(=O)NCc2ccccc2)cc1 (stereo not given), the activation was 9.91%. Cc1sc2nc(COC(=O)c3cccc(S(=O)(=O)N(C)c4ccccc4)c3)[nH]c(=O)c2c1C was tested, and the activation was 2.91%. With COc1ccc(C2=NN(C(=O)CSc3ncccn3)C(c3ccc(C)cc3)C2)cc1 (stereo not given) the activation was 505% (active). O=C([O-])c1ccccc1-[n+]1c(-c2ccccc2)cc(-c2ccccc2)cc1-c1ccccc1 showed an activation of 7.07%. CCOC(=O)/C(=N\Nc1ccc(C(C)=O)cc1)c1csc(Nc2ccccc2)n1 was tested, and the activation was 11.1%. Work on CCOc1ccc(C(=O)NC2CCN(C(=O)Nc3ccccc3OC)CC2)cc1 yielded an activation of 2.1%. With CC(=O)[C@H]1[C@H](C#N)C[C@H]2[C@@H]3CC=C4C[C@@H](O)CC[C@]4(C)[C@H]3CC[C@@]21C the activation was 45.3% (active). Work on Cc1ccccc1C(=O)NCCCc1ccccc1 yielded an activation of 0.23%. With CCN(CC)c1ccc2cc(NC(=O)CCC(=O)O)c(=O)oc2c1 the activation was 4.16%. For Cc1ccc(/C=C/C(=O)N2CCN(S(=O)(=O)c3ccc(C)c(C)c3)CC2)o1, the activation was 17.9% (active). O=C(NCc1cccc(C(F)(F)F)c1)c1cccc2c1C(=O)c1ccc(N3CCC(Cc4ccccc4)CC3)cc1S2(=O)=O gave an activation of 8.69%. CSc1ccc(C2NC(=O)c3c(sc4c3CCN(C)C4)N2)cc1 (stereo not given) was tested, and the activation was 22.9% (active). O=C1N(c2ccc(Cl)cc2)C(c2ccccc2)N2CCCN12 (stereo not given) showed an activation of 5.52%. For CCOC(=O)c1cc2n(c1N)-c1ccccc1C2=O, the activation was 71.8% (active). In the case of CC[n+]1c(/C=C/C=C/N(C(C)=O)c2ccccc2)sc2ccccc21, the activation is reported as 135% (active). Cc1nc([N+](=O)[O-])c(Sc2nc3ccccc3n2C)n1Cc1ccccc1 was tested, and the activation was 46.8% (active). For COc1ccccc1NC(=O)COC(=O)c1cnc(C)cn1, the activation was 101% (active). Compound O=C(c1ccc(F)cc1)N1CCN=C1c1ccccc1 has an activation of 9.85%. CN(C)c1ccc(/C=N/NC(=O)c2cnc3ccccc3c2)cc1 was tested, and the activation was 6.1%. In the case of COc1ccc(S(=O)(=O)N(CC(C)C)C2CCS(=O)(=O)C2)cc1OC (stereo not given), the activation is reported as 17.1% (active). In the case of Oc1[nH]c2ccccc2c1N=Nc1ccccc1, the activation is reported as 26.4% (active). In the case of COc1ccc(N/C=C2\C(=O)CCc3c2oc2cc(Cl)c(O)c(Cl)c32)cc1, the activation is reported as 47.7% (active). COc1ccc(S(=O)(=O)N2CCSC2)cc1C was tested, and the activation was 2.98%. CCOC(=O)C1(Cc2cccc(OC)c2)CCCN(Cc2nccn2CC)C1 (stereo not given) was tested, and the activation was 6.61%. With C=C1CCN([C@@H](Cc2ccccc2)C(=O)O)S(=O)(=O)c2ccccc21 the activation was 15.6% (active). For Cc1ccc(N2C(=O)[C@@H]3[C@H](C2=O)C2CCCN2[C@@H]3C(=O)c2ccccc2)cc1 (stereo not given in full), the activation was 290% (active). CCOC(=O)C(CCCCCCC(NC(C)=O)(C(=O)OCC)C(=O)OCC)(NC(C)=O)C(=O)OCC was tested, and the activation was 9.57%. Compound CCOc1nnc(C)c2c(C)n(-c3cccc(Cl)c3)nc12 has an activation of 5.31%. In the case of CCOc1ccccc1N1CCN(CC(=O)N(CC(C)C)c2c(N)n(CC(C)C)c(=O)[nH]c2=O)CC1, the activation is reported as 35.3% (active). CNc1c2cccc(C)c2nc2c(C(=O)NCCN(C)C)cccc12 showed an activation of 0.42%. Cc1ccc(S(=O)(=O)Nc2ccc3ncccc3c2[N+](=O)[O-])cc1 gave an activation of 11.6%. With C=C1C(=O)O[C@@]23[C@H]1CC[C@@H](C)[C@@H]2CC[C@@]1(C)O[C@@H]31 the activation was 11.9% (active). With CCN1C(=O)[C@@H]2Cc3c([nH]c4ccccc34)C(c3ccc(OC)cc3)N2C1=S (stereo not given in full) the activation was 6.48%. Cc1cnc(C(=O)Nc2nnc(SCc3c(Cl)cccc3Cl)s2)cn1 was tested, and the activation was 15% (active). CCOC(=O)/C(=C\C=C1/Sc2cc(OCC)c(OCC)cc2N1CC)C(C)=O gave an activation of 8.28%. For COCCCn1c(=O)/c(=C\c2cccc(OC)c2OC)s/c1=C(/C#N)C(=O)Nc1ccc(C(=O)O)cc1, the activation was 22.2% (active). With COc1ccc(/C=C2\Oc3cc(OC(=O)N4CCOCC4)ccc3C2=O)c(OC)c1 the activation was 19.2% (active). O=C1N/C(=C\c2ccc(N3CCOCC3)c(F)c2)C(=O)N1Cc1ccccc1 showed an activation of 5.84%. In the case of Cc1cc([N+](=O)[O-])nn1CC(=O)Nc1c(C)n(C)n(-c2ccccc2)c1=O, the activation is reported as 8.97%. CC(=O)NCC(O)c1ccc([N+](=O)[O-])cc1 (stereo not given) gave an activation of 7.74%. In the case of Cc1cc2nc(C3CCCN(C(=O)NCc4ccccc4)C3)[nH]c2cc1C (stereo not given), the activation is reported as 35.4% (active). CC(=O)OCC[N+](C)(C)C was tested, and the activation was 54.7% (active). For Fc1ccc(CN2CCCN(C(=S)Nc3ccc(F)cc3)CC2)cc1, the activation was 54% (active). C#CCOCCOCCOCCNc1nc(N2CCN(C(=O)Cn3cc(CCCCN)nn3)CC2)nc(N2CCN(C(=O)Cn3cc(CC(C)O)nn3)CC2)n1 (stereo not given) was tested, and the activation was 5.79%. CCc1ccc(C2C(C#N)=C(N)SC(N)=C2C#N)s1 gave an activation of 9.19%. In the case of COCCn1c(SCC#N)nnc1-c1ccc([N+](=O)[O-])cc1, the activation is reported as 4.93%. With Cc1ccc(NC(=O)Nc2ccc(F)cc2)cc1Cl the activation was 20.6% (active). O=C(O)CCNc1cc(N2CCN(C(=O)c3ccco3)CC2)c2noc3c2c1C(=O)c1ccccc1-3 showed an activation of 3.54%. In the case of CN1CC[C@@H]2C(=O)N3CCc4ccc(Br)cc4[C@@H]3C[C@@H]21, the activation is reported as 10.5%. COC(=O)c1ccc(CSc2nnc(NCc3ccccc3)s2)o1 was tested, and the activation was 17.8% (active). Compound COC(=O)c1ccc2c(c1)NC1=C(C(=O)CC(C)(C)C1)C(c1ccncc1)N2 (stereo not given) has an activation of 9.24%. Cc1ccc(Cl)c2c(N=Nc3ccccc3)c(O)[nH]c12 was tested, and the activation was 14.7% (active). In the case of N=C1/C(=C\c2coc3ccccc3c2=O)C(=O)N=C2SC(c3ccncc3)=NN12, the activation is reported as 22.9% (active). For COc1cccc(C(=O)Nc2cc(C(=O)NCc3ccc(C)cc3)ccc2N2CCC3(CC2)CC(c2cccc(Br)c2)=NO3)c1, the activation was 5.62%. In the case of CCOc1ccc(-c2nnc(NC(=O)CCCOc3cccc(C)c3)o2)cc1, the activation is reported as 7.1%. C[C@H](O)C(=O)C1=Nc2c(nc(N)[nH]c2=O)NC1 showed an activation of -0.23%. For CCOC(=O)c1cc(-c2ccc(F)cc2)n(CCC(=O)NC2CCN(Cc3ccccc3)CC2)c1C, the activation was 10.5%. CN(C)c1ccc(/C=C2\SC(N3CCCCC3)=NC2=O)cc1 was tested, and the activation was 1160% (active). With O=c1[nH]c2ccccc2nc1/C=C/c1ccc(F)cc1 the activation was 9.41%. In the case of Cc1nn(C)c(C(=O)N2CCc3ccccc32)c1Br, the activation is reported as 66.9% (active). O=C(COc1ccccc1F)NC1CC1 was tested, and the activation was 66.3% (active). Cc1ccsc1/C=C/C1=Cc2c(sc(NC(=O)CSc3n[nH]c(N)n3)c2C#N)C(C)(C)C1 was tested, and the activation was 6.84%. For CCOC(=O)c1sc(N)c(C#N)c1COC(=O)CNC(=O)c1cc(OC)c(OC)c(OC)c1, the activation was 67.4% (active). COCCn1c(-c2ccc(C)cc2)nc2oc3cc(OC)ccc3c(=O)c2c1=O showed an activation of 10.7%. Work on O=c1[nH]c2c(s1)C=Nc1ccccc1N2 yielded an activation of 2.27%. In the case of N#CC(C(=O)NCc1ccccc1)c1nc2ccccc2nc1N1CCCC1 (stereo not given), the activation is reported as -1.52%. For COc1cc(C(=O)NCc2nnc(SCC(=O)Nc3ccc4c(c3)OCO4)o2)cc(OC)c1OC, the activation was 165% (active). Compound O=[N+]([O-])c1ccc(C2=NN(c3ccccc3)C(c3ccco3)C2)cc1 (stereo not given) has an activation of 1.19%. With CC(=O)Nc1ccc(N2C(=O)c3cccc4c(O)ccc(c34)C2=O)cc1 the activation was 2.36%. COCCCN(C(=O)c1cccnc1SC)c1c(N)n(Cc2ccccc2)c(=O)[nH]c1=O was tested, and the activation was 48.1% (active). In the case of COC(=O)C1C2CC3c4[nH]c5cc(OC)ccc5c4CCN3CC2CC(OC(=O)CC(C)=O)C1OC (stereo not given), the activation is reported as 7.14%. For Cc1cccc(NC(=S)Nc2ccc(N3CCOCC3)cc2)c1C, the activation was 5.72%. CCN(CC)c1ccc(/C=N/OCC(=O)Nc2cccc(C)c2)cc1 was tested, and the activation was 19.6% (active). With CCN(CC)c1ccc(/C=C(\C#N)C(=O)NCc2ccccc2)cc1 the activation was 60.6% (active). Compound CC(C)C12CN(C(=O)c3ccccc3[N+](=O)[O-])CC(C(C)C)(CN(C(=O)c3ccccc3[N+](=O)[O-])C1)C2=O has an activation of 6.99%. With CCN(CC)S(=O)(=O)c1ccc2[nH]c(=O)[nH]c2c1 the activation was 15.6% (active). For O=C(CN1CCN(c2ccccc2)CC1)Nc1cccc(C(F)(F)F)c1, the activation was 5.41%. With CC1=NN(C(=O)c2ccc(Cn3ccc([N+](=O)[O-])n3)cc2)C(O)(C(F)(F)F)C1 (stereo not given) the activation was 18.8% (active). In the case of COc1ccc2nc(-c3ccccn3)[nH]c2c1, the activation is reported as 93.2% (active). Fc1ccc(C2=CC(c3ccc(Br)o3)n3ncnc3N2)cc1 (stereo not given) was tested, and the activation was 5.63%. Work on Cc1ccc(O)c(C(=O)c2cc(C#N)c(=O)n(-c3nccs3)c2)c1 yielded an activation of 8.02%. In the case of Cc1cc(/C=C2\SC(=S)N(Cc3ccco3)C2=O)c(C)n1-c1cccnc1, the activation is reported as 48.4% (active). With O=C(O)c1cc(Cl)ccc1-c1ccc(/C=C/c2cc(C(F)(F)F)[nH]c(=O)n2)o1 the activation was 56.3% (active). For CCc1ccc(C(=O)NNc2cc(Cl)ccc2Cl)cc1, the activation was 16.7% (active). In the case of CCN1CC=C2C(C#N)=C(N)C(C#N)(C#N)[C@H](c3cccc(OC)c3OC)[C@H]2C1, the activation is reported as 14.7% (active). For CCC(/C=C1\Oc2ccc(OC)cc2N1C)=C\c1sc2ccccc2[n+]1CCCS(=O)(=O)[O-], the activation was 33.2% (active). C=CCOc1ccccc1CNc1cccc(F)c1 gave an activation of 7.46%.
